We go through 13 molecules from ChEMBL document CHEMBL3425433, “Discovery of bicyclic pyrazoles as class III histone deacetylase SIRT1 and SIRT2 inhibitors” (Bioorg Med Chem Lett, 2015).

Active and inactive are the calls of the source. The calls are words filed in the database; no cut-off is given here.

One experiment concerns the target Histone deacetylase 1 (Homo sapiens, UniProt Q13547). Nature of the experiment: Inhibition of HDAC1 (unknown origin).
Experiment [1] has as its target T1, NAD-dependent protein deacetylase sirtuin-1 (Homo sapiens) (UniProt Q96EB6).
T1 sequence (whole entry): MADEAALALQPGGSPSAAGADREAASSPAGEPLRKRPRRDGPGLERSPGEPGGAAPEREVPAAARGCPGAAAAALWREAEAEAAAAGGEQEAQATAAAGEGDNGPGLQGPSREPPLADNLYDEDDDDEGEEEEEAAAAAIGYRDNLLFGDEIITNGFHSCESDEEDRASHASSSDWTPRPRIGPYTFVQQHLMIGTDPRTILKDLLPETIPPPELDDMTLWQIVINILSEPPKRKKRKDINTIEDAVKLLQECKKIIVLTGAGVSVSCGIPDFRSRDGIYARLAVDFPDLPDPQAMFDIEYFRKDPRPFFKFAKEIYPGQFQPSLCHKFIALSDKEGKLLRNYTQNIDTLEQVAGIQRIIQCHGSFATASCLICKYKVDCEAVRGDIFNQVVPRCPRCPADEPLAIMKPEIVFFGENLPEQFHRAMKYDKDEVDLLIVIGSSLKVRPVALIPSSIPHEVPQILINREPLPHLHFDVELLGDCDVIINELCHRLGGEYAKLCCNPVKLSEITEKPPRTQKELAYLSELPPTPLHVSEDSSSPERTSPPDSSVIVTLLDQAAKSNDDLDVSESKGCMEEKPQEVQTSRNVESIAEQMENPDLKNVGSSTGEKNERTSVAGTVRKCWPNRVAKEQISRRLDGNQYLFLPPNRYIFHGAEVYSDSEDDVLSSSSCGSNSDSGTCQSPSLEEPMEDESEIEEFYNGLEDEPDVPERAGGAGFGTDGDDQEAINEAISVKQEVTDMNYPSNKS
Nature of the experiment: Inhibition of His-tagged human recombinant SIRT1 expressed in Escherichia coli at 20 uM using Cbz-Lys(Ac)-AMC as substrate by fluorescence assay. Summed up: (§1)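 Fluorescence deacetylase assay with in-house Cbz-Lys(Ac)-AMC substrate. Values are means of three experiments on racemic material. Single-point lines were tested at 20 µM, and less than 20% inhibition was scored as no inhibition.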

The target of experiment [2] is Histone deacetylase 4 (Homo sapiens) (UniProt P56524). Nature of the experiment: Inhibition of HDAC4 (unknown origin).
Sequence of Histone deacetylase 4 (Homo sapiens) (P56524 whole entry): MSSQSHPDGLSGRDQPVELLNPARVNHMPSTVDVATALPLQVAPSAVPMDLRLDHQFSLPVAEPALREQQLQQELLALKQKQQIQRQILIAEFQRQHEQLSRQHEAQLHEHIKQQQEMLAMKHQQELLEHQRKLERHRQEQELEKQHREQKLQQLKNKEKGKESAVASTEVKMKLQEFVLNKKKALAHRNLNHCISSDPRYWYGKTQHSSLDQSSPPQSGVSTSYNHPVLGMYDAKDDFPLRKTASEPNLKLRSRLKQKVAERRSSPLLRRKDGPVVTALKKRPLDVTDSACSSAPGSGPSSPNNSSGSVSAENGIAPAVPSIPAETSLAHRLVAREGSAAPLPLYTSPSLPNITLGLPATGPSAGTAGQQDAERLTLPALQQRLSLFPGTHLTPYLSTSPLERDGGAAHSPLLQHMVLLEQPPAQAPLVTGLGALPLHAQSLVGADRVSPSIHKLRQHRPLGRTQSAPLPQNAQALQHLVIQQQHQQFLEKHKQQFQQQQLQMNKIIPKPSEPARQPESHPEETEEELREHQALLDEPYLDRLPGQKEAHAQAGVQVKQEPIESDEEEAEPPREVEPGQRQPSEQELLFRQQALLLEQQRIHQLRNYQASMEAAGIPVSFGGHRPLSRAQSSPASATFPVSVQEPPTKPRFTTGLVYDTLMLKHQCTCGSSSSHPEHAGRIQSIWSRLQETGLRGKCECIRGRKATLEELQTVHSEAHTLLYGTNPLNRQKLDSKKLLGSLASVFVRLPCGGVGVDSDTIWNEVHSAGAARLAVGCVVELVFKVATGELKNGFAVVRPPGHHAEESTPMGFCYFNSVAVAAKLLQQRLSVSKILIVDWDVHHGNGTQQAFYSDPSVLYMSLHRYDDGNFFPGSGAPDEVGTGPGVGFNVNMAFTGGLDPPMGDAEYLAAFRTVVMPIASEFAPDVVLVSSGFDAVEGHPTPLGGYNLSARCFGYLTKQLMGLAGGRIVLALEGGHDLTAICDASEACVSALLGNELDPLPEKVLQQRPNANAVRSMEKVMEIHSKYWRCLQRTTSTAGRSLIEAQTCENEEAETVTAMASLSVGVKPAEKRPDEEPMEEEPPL
Experiment [3] addresses T2, NAD-dependent protein deacetylase sirtuin-2 (Homo sapiens) (UniProt Q8IXJ6).
T2 sequence (whole entry): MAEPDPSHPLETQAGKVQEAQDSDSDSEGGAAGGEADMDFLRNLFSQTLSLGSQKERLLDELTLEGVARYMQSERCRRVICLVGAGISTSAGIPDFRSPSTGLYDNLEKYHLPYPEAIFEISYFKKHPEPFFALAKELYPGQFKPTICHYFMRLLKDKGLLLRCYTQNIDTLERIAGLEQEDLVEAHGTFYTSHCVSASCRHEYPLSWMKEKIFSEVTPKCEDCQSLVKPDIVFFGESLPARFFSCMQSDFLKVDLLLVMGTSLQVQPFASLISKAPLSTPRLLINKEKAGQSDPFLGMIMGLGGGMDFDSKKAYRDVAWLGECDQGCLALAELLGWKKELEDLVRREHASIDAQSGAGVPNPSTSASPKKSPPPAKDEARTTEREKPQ
Nature of the experiment: Inhibition of His-tagged human recombinant SIRT2 expressed in Escherichia coli at 20 uM using Cbz-Lys(Ac)-AMC as substrate by fluorescence assay. Summed up: as §1

In experiment [4] the target is Histone deacetylase 5 (Homo sapiens) (UniProt Q9UQL6). Nature of the experiment: Inhibition of HDAC5 (unknown origin).
Sequence of Histone deacetylase 5 (Homo sapiens) (Q9UQL6 whole entry): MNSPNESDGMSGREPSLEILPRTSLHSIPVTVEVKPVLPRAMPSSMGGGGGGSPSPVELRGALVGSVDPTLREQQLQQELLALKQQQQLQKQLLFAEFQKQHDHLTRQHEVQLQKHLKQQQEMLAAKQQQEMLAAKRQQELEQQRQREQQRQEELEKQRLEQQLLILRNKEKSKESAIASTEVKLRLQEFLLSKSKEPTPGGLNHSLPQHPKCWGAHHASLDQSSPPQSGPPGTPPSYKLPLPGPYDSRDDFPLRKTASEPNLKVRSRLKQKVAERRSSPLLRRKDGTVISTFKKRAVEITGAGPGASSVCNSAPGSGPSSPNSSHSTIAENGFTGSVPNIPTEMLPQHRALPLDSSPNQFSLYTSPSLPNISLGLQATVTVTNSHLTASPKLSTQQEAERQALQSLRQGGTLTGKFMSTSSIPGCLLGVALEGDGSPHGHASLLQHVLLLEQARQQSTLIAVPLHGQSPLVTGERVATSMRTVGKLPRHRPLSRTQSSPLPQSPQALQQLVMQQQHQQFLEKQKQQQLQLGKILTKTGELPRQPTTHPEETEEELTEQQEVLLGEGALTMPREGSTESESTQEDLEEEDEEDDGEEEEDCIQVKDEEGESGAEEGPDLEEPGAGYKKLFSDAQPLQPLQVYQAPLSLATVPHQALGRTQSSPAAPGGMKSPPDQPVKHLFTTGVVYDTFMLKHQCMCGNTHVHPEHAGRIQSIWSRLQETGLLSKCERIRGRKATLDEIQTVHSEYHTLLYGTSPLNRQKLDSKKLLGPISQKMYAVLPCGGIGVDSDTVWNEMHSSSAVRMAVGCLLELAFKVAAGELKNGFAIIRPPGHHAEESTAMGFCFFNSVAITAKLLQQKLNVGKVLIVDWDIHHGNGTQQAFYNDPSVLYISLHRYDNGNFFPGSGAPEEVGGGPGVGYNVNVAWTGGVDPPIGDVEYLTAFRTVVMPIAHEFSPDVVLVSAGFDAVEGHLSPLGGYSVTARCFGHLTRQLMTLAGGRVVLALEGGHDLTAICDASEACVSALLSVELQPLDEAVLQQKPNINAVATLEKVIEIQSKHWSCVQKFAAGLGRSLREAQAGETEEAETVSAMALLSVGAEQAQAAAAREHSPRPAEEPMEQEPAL
Experiment [5] addresses T3, Histone deacetylase 8 (Homo sapiens) (UniProt Q9BY41).
T3 sequence (whole entry): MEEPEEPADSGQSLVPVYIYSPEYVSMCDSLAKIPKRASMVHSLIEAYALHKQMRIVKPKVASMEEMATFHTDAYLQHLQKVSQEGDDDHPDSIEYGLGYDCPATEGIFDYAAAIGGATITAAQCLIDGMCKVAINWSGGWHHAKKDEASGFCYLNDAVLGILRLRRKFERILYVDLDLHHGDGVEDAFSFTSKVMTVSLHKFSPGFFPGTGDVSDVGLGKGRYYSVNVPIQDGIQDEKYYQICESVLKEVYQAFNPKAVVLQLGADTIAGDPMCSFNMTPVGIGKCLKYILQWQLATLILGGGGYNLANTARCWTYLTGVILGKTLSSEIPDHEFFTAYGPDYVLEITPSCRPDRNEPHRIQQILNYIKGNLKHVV
Nature of the experiment: Inhibition of HDAC8 (unknown origin).

Experiment [6] concerns the target T4, Histone deacetylase 7 (Homo sapiens) (UniProt Q8WUI4).
T4 sequence (whole entry): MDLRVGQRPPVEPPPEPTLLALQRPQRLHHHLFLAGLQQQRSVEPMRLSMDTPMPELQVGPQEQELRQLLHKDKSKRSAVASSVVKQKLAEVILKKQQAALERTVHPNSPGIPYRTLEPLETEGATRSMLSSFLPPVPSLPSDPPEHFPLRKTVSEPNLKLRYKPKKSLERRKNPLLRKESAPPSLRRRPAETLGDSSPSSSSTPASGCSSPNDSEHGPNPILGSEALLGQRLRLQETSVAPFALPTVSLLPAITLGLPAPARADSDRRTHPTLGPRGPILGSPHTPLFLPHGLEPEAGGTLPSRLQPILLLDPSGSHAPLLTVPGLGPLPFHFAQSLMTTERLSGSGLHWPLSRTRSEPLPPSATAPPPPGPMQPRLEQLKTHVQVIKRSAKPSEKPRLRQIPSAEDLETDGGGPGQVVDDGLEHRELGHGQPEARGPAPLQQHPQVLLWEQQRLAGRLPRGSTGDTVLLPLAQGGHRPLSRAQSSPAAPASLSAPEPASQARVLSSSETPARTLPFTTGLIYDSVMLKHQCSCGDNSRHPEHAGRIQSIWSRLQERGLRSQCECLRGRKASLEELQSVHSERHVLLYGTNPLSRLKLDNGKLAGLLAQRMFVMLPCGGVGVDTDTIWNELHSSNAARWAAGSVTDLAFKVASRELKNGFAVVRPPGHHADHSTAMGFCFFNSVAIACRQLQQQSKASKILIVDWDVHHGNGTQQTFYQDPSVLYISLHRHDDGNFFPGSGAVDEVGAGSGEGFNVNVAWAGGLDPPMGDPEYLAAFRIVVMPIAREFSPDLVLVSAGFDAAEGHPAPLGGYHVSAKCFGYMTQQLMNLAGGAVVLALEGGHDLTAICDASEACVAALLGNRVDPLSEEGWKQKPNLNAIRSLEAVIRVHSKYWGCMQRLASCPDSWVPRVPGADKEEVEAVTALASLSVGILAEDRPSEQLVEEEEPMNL
Nature of the experiment: Inhibition of HDAC7 (unknown origin).

The next experiment addresses Histone deacetylase 2 (Homo sapiens, UniProt Q92769). In words: Inhibition of HDAC2 (unknown origin).

Sequence of Histone deacetylase 1 (Q13547 whole entry): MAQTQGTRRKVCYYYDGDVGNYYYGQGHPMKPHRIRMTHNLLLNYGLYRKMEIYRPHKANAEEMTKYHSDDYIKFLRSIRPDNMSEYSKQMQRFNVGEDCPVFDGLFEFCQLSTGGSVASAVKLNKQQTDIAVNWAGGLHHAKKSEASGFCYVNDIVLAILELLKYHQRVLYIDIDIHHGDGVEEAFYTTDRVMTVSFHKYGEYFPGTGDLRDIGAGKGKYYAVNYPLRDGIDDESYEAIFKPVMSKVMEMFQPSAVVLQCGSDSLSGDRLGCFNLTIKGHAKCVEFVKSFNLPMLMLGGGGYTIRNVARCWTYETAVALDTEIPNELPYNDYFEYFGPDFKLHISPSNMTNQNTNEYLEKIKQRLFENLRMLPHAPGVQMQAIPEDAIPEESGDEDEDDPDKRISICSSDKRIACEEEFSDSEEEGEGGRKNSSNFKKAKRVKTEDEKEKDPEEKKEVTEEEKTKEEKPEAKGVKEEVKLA
Sequence of Histone deacetylase 2 (Q92769 whole entry): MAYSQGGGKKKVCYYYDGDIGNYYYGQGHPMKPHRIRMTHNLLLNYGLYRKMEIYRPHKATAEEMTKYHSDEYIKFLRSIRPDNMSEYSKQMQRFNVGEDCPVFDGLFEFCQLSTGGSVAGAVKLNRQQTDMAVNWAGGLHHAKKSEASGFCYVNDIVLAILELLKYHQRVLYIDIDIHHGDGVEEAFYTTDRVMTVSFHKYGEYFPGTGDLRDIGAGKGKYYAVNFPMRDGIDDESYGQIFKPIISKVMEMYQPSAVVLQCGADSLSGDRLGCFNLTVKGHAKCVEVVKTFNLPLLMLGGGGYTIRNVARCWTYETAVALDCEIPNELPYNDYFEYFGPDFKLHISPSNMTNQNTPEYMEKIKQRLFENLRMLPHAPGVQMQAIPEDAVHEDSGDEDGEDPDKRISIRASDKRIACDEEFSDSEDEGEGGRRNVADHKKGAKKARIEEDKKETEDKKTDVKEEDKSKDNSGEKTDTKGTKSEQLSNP

As to `NC(=O)C1Cc2ccccc2Cc2c(-c3ccc(Cl)cc3)n[nH]c21` (racemic), the inhibition entry (on Histone deacetylase 1; in experiment [2]; in experiment [4]; in experiment [5]; in experiment [6]; at Histone deacetylase 2) was “inactive” throughout. Besides, the inhibition (usually how much of the control response was suppressed) in experiment [1] was 42%; in experiment [3], 50%.

With `NC(=O)C1CCCc2c(-c3cc4cc(Br)ccc4s3)n[nH]c21` (racemic), the inhibition result (on Histone deacetylase 1; in experiment [2]; in experiment [4]; in experiment [5]; in experiment [6]; on Histone deacetylase 2) was “inactive” each time. Further, the values for the inhibition in experiment [1] and in experiment [3] were 38% and 33%, respectively.

As for `Cn1cc(-c2n[nH]c3c2CCCC3C(N)=O)c2ccccc21` (racemic), the inhibition entry (on Histone deacetylase 1; in experiment [2]; in experiment [4]; in experiment [5]; in experiment [6]; at Histone deacetylase 2) was “inactive” in each case. Also, the inhibition in experiment [1] and in experiment [3] was below 20% throughout.

`NC(=O)C1CCCc2c(-c3ccc(C(F)(F)F)cc3)n[nH]c21` (racemic): the inhibition entry (on Histone deacetylase 1; in experiment [2]; in experiment [4]; in experiment [5]; in experiment [6]; on Histone deacetylase 2) was “inactive” throughout. For the same molecule, the inhibition in experiment [1] and in experiment [3] was below 20% in each case.

As to `NC(=O)C1CC(c2ccccc2)Cc2c(-c3ccc(Cl)cc3)n[nH]c21` (mixture of isomers), the inhibition result (on Histone deacetylase 1; in experiment [2]; in experiment [4]; in experiment [5]; in experiment [6]; on Histone deacetylase 2) was “inactive” in each case. Besides, the inhibition in experiment [1] was 59%; in experiment [3], 62%.

As to `NC(=O)C1CCCc2c(-c3cccc(Cl)c3)n[nH]c21` (racemic), the inhibition result (at Histone deacetylase 1; in experiment [2]; in experiment [4]; in experiment [5]; in experiment [6]; at Histone deacetylase 2) was “inactive” in each case. Besides, the inhibition in experiment [1] was 27%; in experiment [3] it was below 20%.

Take `NC(=O)C1CCCc2c(-c3ccccc3)n[nH]c21` (racemic): the inhibition entry (at Histone deacetylase 1; in experiment [2]; in experiment [4]; in experiment [5]; in experiment [6]; at Histone deacetylase 2) was “inactive” throughout. Besides, the figures for the inhibition in experiment [1] and in experiment [3] were 44% and below 20%, respectively.

Turning to `NC(=O)C1CCCc2c(-c3ccc(F)cc3)n[nH]c21` (racemic), the inhibition result (at Histone deacetylase 1; in experiment [2]; in experiment [4]; in experiment [5]; in experiment [6]; at Histone deacetylase 2) was “inactive” each time. Besides, the inhibition was 42% in experiment [1] and below 20% in experiment [3].

For the molecule `NC(=O)C1CCCc2c(-c3cc4ccccc4[nH]3)n[nH]c21` (racemic), the inhibition entry (at Histone deacetylase 1; in experiment [2]; in experiment [4]; in experiment [5]; in experiment [6]; on Histone deacetylase 2) was “inactive” throughout. Also, the inhibition in experiment [1] amounted to 46%; in experiment [3], 43%.

Take `NC(=O)C1CCCCCc2c(-c3ccc(Cl)cc3)n[nH]c21` (racemic): the inhibition entry (at Histone deacetylase 1; in experiment [2]; in experiment [4]; in experiment [5]; in experiment [6]; on Histone deacetylase 2) was “inactive” in each case. Moreover, the inhibition in experiment [1] was found to be 28%; in experiment [3], 22%.

`CC1(C)Cc2c(-c3ccc(Cl)c(Cl)c3)n[nH]c2C(C(N)=O)C1` (racemic): the inhibition result (at Histone deacetylase 1; in experiment [2]; in experiment [4]; in experiment [5]; in experiment [6]; at Histone deacetylase 2) was “inactive” in each case. Further, the values for the inhibition in experiment [1] and in experiment [3] were 23% and 28%, respectively.

Regarding `NC(=O)C1CCCc2c(-c3cccs3)n[nH]c21` (racemic), the inhibition result (on Histone deacetylase 1; in experiment [2]; in experiment [4]; in experiment [5]; in experiment [6]; on Histone deacetylase 2) was “inactive” in each case. Also, the inhibition was 47% in experiment [1] and below 20% in experiment [3].

`CCOC(=O)C1CCCc2c(-c3ccc(Cl)c(F)c3)n[nH]c21` (racemic): the inhibition result (at Histone deacetylase 1; in experiment [2]; in experiment [4]; in experiment [5]; in experiment [6]; at Histone deacetylase 2) was “inactive” in each case. Also, the inhibition in experiment [1] and in experiment [3] was below 20% in each case.
